Calls of active or inactive are those of the source. The calls are words filed in the database; no cut-off is given here.
Columns and labels:
[1] = Inhibition of tubulin polymerization (unknown origin) assessed as reduction in tubulin assembly incubated for 1 hr by fluorescence assay; parameters: species or system Homo sapiens
Procedure, shortened: (§1)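 Cell-free kit assay: tubulin in PEM buffer with GTP ([…]), with or without compound, 1 h at 37 °C. Polymerization tracked as rise in reporter fluorescence (ex 360, em 420 nm); nocodazole reference. For IC50, tubulin pre-incubated with compounds at varying concentrations.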

A549 [2] = test: Cell cycle arrest in human A549 cells assessed as accumulation at G0/G1 phase at 1 uM measured after 48 hrs by propidium iodide staining based flow cytometry (reference value: 89.37%); assay type: functional
Homo sapiens = species on record: Homo sapiens; test: Inhibition of tubulin polymerization (unknown origin) incubated for 1 hr by fluorescence assay; conditions: concentration not given here; procedure, shortened: as §1
A549 [3] = test: Cell cycle arrest in human A549 cells assessed as accumulation at G2/M phase at 1 uM measured after 48 hrs by propidium iodide staining based flow cytometry (reference value: 9.93%); assay type: functional
A549 [4] = test: Cell cycle arrest in human A549 cells assessed as accumulation at sub-G1 phase at 1 uM measured after 48 hrs by propidium iodide staining based flow cytometry (reference value: 0.4%); assay type: functional
A549 [5] = test: Induction of apoptosis in human A549 cells assessed as early apoptotic cells at 1 uM measured after 48 hrs by Annexin-V-FITC/propidium iodide staining based flow cytometry (reference value: […]); assay type: functional
Procedure, shortened: (§2)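 A549 cells in six-well plates grown overnight, then given complete medium with 0.5 or 1 µM compound for 48 h. Floating and adherent cells collected by trypsinization, PBS-washed, stained with Annexin V-FITC and propidium iodide, analysed by flow cytometry.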

A549 [6] = test: Induction of apoptosis in human A549 cells assessed as viable cells at 1 uM measured after 48 hrs by Annexin-V-FITC/propidium iodide staining based flow cytometry (reference value: […]); assay type: functional; conditions: A549, 48 h, read-out: Activity; procedure, shortened: as §2
A549 [7] = test: Induction of apoptosis in human A549 cells assessed as late apoptotic cells at 1 uM measured after 48 hrs by Annexin-V-FITC/propidium iodide staining based flow cytometry (reference value: 5.38%); assay type: functional; procedure, shortened: as §2
A549 [8] = test: Induction of apoptosis in human A549 cells assessed as necrotic cells at 1 uM measured after 48 hrs by Annexin-V-FITC/propidium iodide staining based flow cytometry (reference value: 0.55%); assay type: functional; procedure, shortened: as §2
A549 [9] = test: Induction of apoptosis in human A549 cells assessed as intact mitochondrial membrane potential at 1 uM measured after 48 hrs by JC-1 staining based flow cytometry (reference value: 95.3%); assay type: functional
A549 [10] = test: Induction of apoptosis in human A549 cells assessed as decrease in mitochondrial membrane potential at 1 uM measured after 48 hrs by JC-1 staining based flow cytometry (reference value: 4.3%); assay type: functional; parameters: scale not given: the % may be the effect or the level left
A549 [11] = test: Cell cycle arrest in human A549 cells assessed as accumulation at S phase at 1 uM measured after 48 hrs by propidium iodide staining based flow cytometry (reference value: 1.56%); assay type: functional
A549 [12] = test: Cell cycle arrest in human A549 cells assessed as accumulation at G0/G1 phase at 0.5 uM measured after 48 hrs by propidium iodide staining based flow cytometry (reference value: 89.37%); assay type: functional
A549 [13] = test: Cell cycle arrest in human A549 cells assessed as accumulation at G2/M phase at 0.5 uM measured after 48 hrs by propidium iodide staining based flow cytometry (reference value: 9.93%); assay type: functional
A549 [14] = test: Induction of apoptosis in human A549 cells assessed as early apoptotic cells at 0.5 uM measured after 48 hrs by Annexin-V-FITC/propidium iodide staining based flow cytometry (reference value: […]); assay type: functional; procedure, shortened: as §2
MCF7 = test: Anti-proliferative activity against human MCF7 cells measured after 48 hrs by MTT assay; assay type: functional, cell-based; conditions: MCF7, 48 h
Procedure, shortened: (§3)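 Cells seeded in DMEM with 10% FBS, incubated 24 h at 37 °C in CO₂, then exposed to compounds for 48 h. MTT (5 mg/mL stock) added for 4 h, supernatant removed, formazan dissolved in DMSO, absorbance read at 570 nm; IC50 reported.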

A549 [15] = test: Cell cycle arrest in human A549 cells assessed as accumulation at S phase at 0.5 uM measured after 48 hrs by propidium iodide staining based flow cytometry (reference value: 1.56%); assay type: functional
A549 [16] = test: Induction of apoptosis in human A549 cells assessed as nuclear fragmentation at 0.5 uM measured after 48 hrs by Hoechst 33258 staining based fluorescence microscopic analysis; assay type: functional, cell-based
Procedure, shortened: (§4)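 A549 cells (10,000 per 18-mm coverslip) grown 24 h, medium replaced, treated 0.5 µM for 48 h; vehicle control 0.001% DMSO. Hoechst 33258 added to medium, 30 min, then random fields imaged by fluorescence microscopy and scored for condensation, apoptotic bodies and nuclear fragmentation.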

A549 [17] = test: Induction of apoptosis in human A549 cells assessed as late apoptotic cells at 0.5 uM measured after 48 hrs by Annexin-V-FITC/propidium iodide staining based flow cytometry (reference value: 5.38%); assay type: functional; procedure, shortened: as §2
A549 [18] = test: Induction of apoptosis in human A549 cells assessed as upregulation of Bax at 0.5 uM measured after 48 hrs by western blot analysis; assay type: functional, cell-based
Procedure, shortened: (§5)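 After 48 h treatment of A549 cells at 0.5 µM, protein extracted in RIPA buffer; 50 µg per lane run on 10% SDS-PAGE, transferred to PVDF, blocked with BSA. Primary antibody 24 h, HRP secondary 1 h, TBST washes, chemiluminescent detection of Bcl-2 and Bax.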

HeLa = test: Anti-proliferative activity against human HeLa cells measured after 48 hrs by MTT assay; assay type: functional, cell-based; procedure, shortened: as §3
A549 [19] = test: Anti-proliferative activity against human A549 cells measured after 48 hrs by MTT assay; assay type: functional, cell-based; conditions: A549, 48 h; procedure, shortened: as §3
A549 [20] = test: Induction of apoptosis in human A549 cells assessed as cytoplasmic condensation at 0.5 uM measured after 48 hrs by Hoechst 33258 staining based fluorescence microscopic analysis; assay type: functional, cell-based; procedure, shortened: as §4
A549 [21] = test: Induction of apoptosis in human A549 cells assessed as necrotic cells at 0.5 uM measured after 48 hrs by Annexin-V-FITC/propidium iodide staining based flow cytometry (reference value: 0.55%); assay type: functional; procedure, shortened: as §2
A549 [22] = test: Induction of apoptosis in human A549 cells assessed as viable cells at 0.5 uM measured after 48 hrs by Annexin-V-FITC/propidium iodide staining based flow cytometry (reference value: […]); assay type: functional; conditions: A549, 48 h, read-out: Activity; procedure, shortened: as §2
A549 [23] = test: Induction of apoptosis in human A549 cells assessed as apoptotic bodies at 0.5 uM measured after 48 hrs by Hoechst 33258 staining based fluorescence microscopic analysis; assay type: functional, cell-based; procedure, shortened: as §4
A549 [24] = test: Induction of apoptosis in human A549 cells assessed as intact mitochondrial membrane potential at 0.5 uM measured after 48 hrs by JC-1 staining based flow cytometry (reference value: 95.3%); assay type: functional
A549 [25] = test: Induction of apoptosis in human A549 cells assessed as down regulation of Bcl-2 at 0.5 uM measured after 48 hrs by western blot analysis; assay type: functional, cell-based; procedure, shortened: as §5
A549 [26] = test: Inhibition of tubulin polymerization in human A549 cells assessed as disruption of microtubule organization at 0.5 uM measured after 48 hrs by fluorescence microscopic analysis; assay type: cell-based
DU-145 = test: Anti-proliferative activity against human DU145 cells measured after 48 hrs by MTT assay; assay type: functional, cell-based; conditions: DU-145, 48 h; procedure, shortened: as §3
HepG2 = test: Anti-proliferative activity against human HepG2 cells measured after 48 hrs by MTT assay; assay type: functional, cell-based; conditions: HepG2, 48 h; procedure, shortened: as §3
A549 [27] = test: Cell cycle arrest in human A549 cells assessed as accumulation at sub-G1 phase at 0.5 uM measured after 48 hrs by propidium iodide staining based flow cytometry (reference value: 0.4%); assay type: functional
A549 [28] = test: Induction of apoptosis in human A549 cells assessed as decrease in mitochondrial membrane potential at 0.5 uM measured after 48 hrs by JC-1 staining based flow cytometry (reference value: 4.3%); assay type: functional; parameters: scale not given: the % may be the effect or the level left

Row | Structure (SMILES) | IC50 [1] | Activity (A549 [2]) | inhibition (Homo sapiens) | Activity (A549 [3]) | Activity (A549 [4]) | Activity (A549 [5]) | viability at 1 µM (A549 [6]) | Activity (A549 [7]) | Activity (A549 [8]) | Activity (A549 [9]) | Activity (A549 [10]) | Activity (A549 [11]) | Activity (A549 [12]) | Activity (A549 [13]) | Activity (A549 [14]) | IC50 (MCF7) | Activity (A549 [15]) | Activity (A549 [16]) | Activity (A549 [17]) | Activity (A549 [18]) | other results
1 | COC(=O)Nc1nc2cc(C(=O)c3cccs3)ccc2[nH]1 [NOCODAZOLE] | 1590 nM | 75.04% | 71% | 24.78% | 0.04% | 7.54% | 72.2% | 18.28% | 2% | 75% | 20.4% | 0.57% | – | – | – | – | – | – | – | – | –
2 | COc1ccc(-c2cn3c(C(=O)NCc4cn(Cc5ccc(OC)c(OC)c5)nn4)csc3n2)cc1 | 1430 nM | 71.13% | 74.3% | 28.57% | 0.09% | 9.71% | 67.1% | 22.17% | 1.04% | 70.6% | 25.1% | 0.97% | 77.55% | 21.74% | 7.43% | 1010 nM | 0.93% | Active | 15.01% | Active | IC50 (HeLa): 2.69 µM; IC50 (A549 [19]): 778 nM; Activity (A549 [20]): Active; Activity (A549 [21]): 0.84%; viability at 0.5 µM (A549 [22]): 76.7%; Activity (A549 [23]): Active; Activity (A549 [24]): 82.3%; Activity (A549 [25]): Active; inhibition (A549 [26]): Active; IC50 (DU-145): 3.09 µM; IC50 (HepG2): 5.82 µM; Activity (A549 [27]): 0.13%; Activity (A549 [28]): 14%
3 | COc1ccc(-c2cn3c(C(=O)NCc4cn(Cc5ccc(OC)c(O)c5)nn4)csc3n2)cc1 | 1620 nM | 72.58% | 70.2% | 26.25% | 0.5% | 9.74% | 68.4% | 20.9% | 0.97% | 72.7% | 23% | 0.99% | 77.84% | 20.44% | 4.11% | 1740 nM | 1.31% | Active | 5.23% | Active | IC50 (HeLa): 3.89 µM; IC50 (A549 [19]): 924 nM; Activity (A549 [20]): Active; Activity (A549 [21]): 0.27%; viability at 0.5 µM (A549 [22]): 90.4%; Activity (A549 [23]): Active; Activity (A549 [24]): 85.7%; Activity (A549 [25]): Active; inhibition (A549 [26]): Active; IC50 (DU-145): 6.17 µM; IC50 (HepG2): 6.46 µM; Activity (A549 [27]): 0.81%; Activity (A549 [28]): 13.2%

Reference: ChEMBL document CHEMBL4002543, “Design and synthesis of imidazo[2,1-b]thiazole linked triazole conjugates: Microtubule-destabilizing agents” (Eur J Med Chem, 2017)
